The text below walks through data of ChEMBL document CHEMBL1154713, “Molecular iodine promoted synthesis of new pyrazolo[3,4-d]pyrimidine derivatives as potential antibacterial agents” (2010).

Format in all cases: functional
Assay [1] concerns Bacillus subtilis. The experiment in a line: Antibacterial activity against Bacillus subtilis PTCC 1365 at 100 ug/ml after 24 hrs by disk diffusion sensitivity assay. To be noted: PTCC 1365, 24 h, read-out: IZ. The procedure, abridged: (§1)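 Disc diffusion on Mueller–Hinton agar poured 5 mm deep, swabbed with 1.2 × 10⁸ CFU/mL bacterial suspension (0.5 McFarland). Compounds dissolved in DMF, diluted with ethanol to 100–600 µg/mL solutions, loaded onto 6.25 mm filter-paper discs. Discs placed in triplicate, incubated 24 h at 37 °C. Average inhibition zone reported, maximum across concentrations shown. Streptomycin used as standard.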
(In general: Agar diffusion results depend on both activity and mobility in agar.)

In assay [2] the test system is Pseudomonas aeruginosa. The experiment in a line: Antibacterial activity against Pseudomonas aeruginosa PTCC 1431 at 100 ug/ml after 24 hrs by disk diffusion sensitivity assay. To be noted: PTCC 1431, 24 h, read-out: IZ. The procedure, abridged:
as §1

Assay [3] concerns Staphylococcus aureus. In words: Antibacterial activity against Staphylococcus aureus PTCC 1074 at 100 ug/ml after 24 hrs by disk diffusion sensitivity assay. To be noted: PTCC 1074, 24 h, read-out: IZ. The procedure, abridged:
as §1

A short description of assay [4]: Antibacterial activity against Escherichia coli HB101 BA 7601C at 100 ug/ml after 24 hrs by disk diffusion sensitivity assay. To be noted: read-out: IZ. The method, boiled down:
as §1

For assay [5], the system named is Staphylococcus aureus. The experiment in a line: Antibacterial activity against Staphylococcus aureus PTCC 1074 at 200 ug/ml after 24 hrs by disk diffusion sensitivity assay. To be noted: PTCC 1074, 24 h, read-out: IZ. The procedure, abridged: as §1
Assay [6] in a line: Antibacterial activity against Escherichia coli HB101 BA 7601C at 200 ug/ml after 24 hrs by disk diffusion sensitivity assay. To be noted: read-out: IZ. The procedure, abridged: as §1
Assay [7] concerns Bacillus subtilis. The experiment in a line: Antibacterial activity against Bacillus subtilis PTCC 1365 at 200 ug/ml after 24 hrs by disk diffusion sensitivity assay. To be noted: PTCC 1365, 24 h, read-out: IZ. The method, boiled down: as §1
The test system of assay [8] is Pseudomonas aeruginosa. In words: Antibacterial activity against Pseudomonas aeruginosa PTCC 1431 at 200 ug/ml after 24 hrs by disk diffusion sensitivity assay. To be noted: PTCC 1431, 24 h, read-out: IZ. The procedure, abridged: as §1
The nature of assay [9]: Antibacterial activity against Escherichia coli HB101 BA 7601C at 400 ug/ml after 24 hrs by disk diffusion sensitivity assay. To be noted: read-out: IZ. The method, boiled down:
as §1

Assay [10] concerns Staphylococcus aureus. In words: Antibacterial activity against Staphylococcus aureus PTCC 1074 at 400 ug/ml after 24 hrs by disk diffusion sensitivity assay. To be noted: PTCC 1074, 24 h, read-out: IZ. The method, boiled down: as §1
The test system of assay [11] is Bacillus subtilis. The experiment in a line: Antibacterial activity against Bacillus subtilis PTCC 1365 at 400 ug/ml after 24 hrs by disk diffusion sensitivity assay. To be noted: PTCC 1365, 24 h, read-out: IZ. The procedure, abridged: as §1
Assay [12] relates to Pseudomonas aeruginosa. The experiment in a line: Antibacterial activity against Pseudomonas aeruginosa PTCC 1431 at 400 ug/ml after 24 hrs by disk diffusion sensitivity assay. To be noted: PTCC 1431, 24 h, read-out: IZ. The procedure, abridged:
as §1

A short description of assay [13]: Antibacterial activity against Escherichia coli HB101 BA 7601C at 500 ug/ml after 24 hrs by disk diffusion sensitivity assay. To be noted: read-out: IZ. The method, boiled down:
as §1

Assay [14] has as its system Bacillus subtilis. In words: Antibacterial activity against Bacillus subtilis PTCC 1365 at 500 ug/ml after 24 hrs by disk diffusion sensitivity assay. To be noted: PTCC 1365, 24 h, read-out: IZ. The method, boiled down: as §1
In assay [15] the test system is Pseudomonas aeruginosa. In words: Antibacterial activity against Pseudomonas aeruginosa PTCC 1431 at 500 ug/ml after 24 hrs by disk diffusion sensitivity assay. To be noted: PTCC 1431, 24 h, read-out: IZ. The procedure, abridged:
as §1

Assay [16] has as its system Staphylococcus aureus. In words: Antibacterial activity against Staphylococcus aureus PTCC 1074 at 500 ug/ml after 24 hrs by disk diffusion sensitivity assay. To be noted: PTCC 1074, 24 h, read-out: IZ. The method, boiled down:
as §1

Assay [17] concerns Pseudomonas aeruginosa. In words: Antibacterial activity against Pseudomonas aeruginosa PTCC 1431 at 300 ug/ml after 24 hrs by disk diffusion sensitivity assay. To be noted: PTCC 1431, 24 h, read-out: IZ. The method, boiled down: as §1
Assay [18] concerns Staphylococcus aureus. The experiment in a line: Antibacterial activity against Staphylococcus aureus PTCC 1074 at 300 ug/ml after 24 hrs by disk diffusion sensitivity assay. To be noted: PTCC 1074, 24 h, read-out: IZ. The method, boiled down: as §1
In assay [19] the test system is Bacillus subtilis. In words: Antibacterial activity against Bacillus subtilis PTCC 1365 at 300 ug/ml after 24 hrs by disk diffusion sensitivity assay. To be noted: PTCC 1365, 24 h, read-out: IZ. The procedure, abridged: as §1
The nature of assay [20]: Antibacterial activity against Escherichia coli HB101 BA 7601C at 300 ug/ml after 24 hrs by disk diffusion sensitivity assay. To be noted: read-out: IZ. The procedure, abridged: as §1
The nature of assay [21]: Antibacterial activity against Escherichia coli HB101 BA 7601C at 10 ug/ml after 24 hrs by disk diffusion sensitivity assay. To be noted: read-out: IZ.
For assay [22], the system named is Staphylococcus aureus. In words: Antibacterial activity against Staphylococcus aureus PTCC 1074 at 10 ug/ml after 24 hrs by disk diffusion sensitivity assay. To be noted: PTCC 1074, 24 h, read-out: IZ.
For assay [23], the system named is Pseudomonas aeruginosa. The experiment in a line: Antibacterial activity against Pseudomonas aeruginosa PTCC 1431 at 10 ug/ml after 24 hrs by disk diffusion sensitivity assay. To be noted: PTCC 1431, 24 h, read-out: IZ.
Assay [24] relates to Bacillus subtilis. In words: Antibacterial activity against Bacillus subtilis PTCC 1365 at 10 ug/ml after 24 hrs by disk diffusion sensitivity assay. To be noted: PTCC 1365, 24 h, read-out: IZ.

With `COc1ccc(-c2nc3c(cnn3-c3ccc([N+](=O)[O-])cc3[N+](=O)[O-])c(=O)[nH]2)cc1`, the zone of inhibition at 100 µg/mL in the assay with Bacillus subtilis [1] amounted to 10 mm; in the assay on Pseudomonas aeruginosa [2], 12.5 mm; with Staphylococcus aureus [3] it was 10 mm; in [4], 9.5 mm.
`Cc1ccc(-c2nc3c(cnn3-c3ccc([N+](=O)[O-])cc3[N+](=O)[O-])c(=O)[nH]2)cc1`: the zone of inhibition at 200 µg/mL with Staphylococcus aureus [5] is 13 mm; in assay [6] it was 9 mm; in the assay with Bacillus subtilis [7] it was 9 mm; in the assay on Pseudomonas aeruginosa [8], 7.5 mm.
`O=c1[nH]c(-c2ccc(Br)cc2)nc2c1cnn2-c1ccc([N+](=O)[O-])cc1[N+](=O)[O-]`: the zone of inhibition at 100 µg/mL with Bacillus subtilis [1] was found to be 9 mm; in the assay on Pseudomonas aeruginosa [2], 10 mm; with Staphylococcus aureus [3], 9 mm; in [4], 17 mm.
`COc1cccc(-c2nc3c(cnn3-c3ccc([N+](=O)[O-])cc3[N+](=O)[O-])c(=O)[nH]2)c1`: the zone of inhibition at 100 µg/mL in the assay with Bacillus subtilis [1] is 8 mm; in the assay on Pseudomonas aeruginosa [2], 12.5 mm; with Staphylococcus aureus [3], 9 mm; in assay [4] it was 11.5 mm.
Take `O=c1[nH]c(-c2ccc(Cl)cc2)nc2c1cnn2-c1ccc([N+](=O)[O-])cc1[N+](=O)[O-]`: the zone of inhibition at 400 µg/mL in assay [9] was 10.5 mm; with Staphylococcus aureus [10], 8.5 mm; in the assay with Bacillus subtilis [11], 15 mm; in the assay on Pseudomonas aeruginosa [12], 8 mm.
Turning to `O=c1[nH]c(-c2ccccc2O)nc2c1cnn2-c1ccc([N+](=O)[O-])cc1[N+](=O)[O-]`, the zone of inhibition at 500 µg/mL was 7 mm in assay [13], 9 mm in the assay with Bacillus subtilis [14], 16 mm in the assay on Pseudomonas aeruginosa [15] and 9 mm with Staphylococcus aureus [16].
As to `O=c1[nH]c(-c2ccc([N+](=O)[O-])cc2)nc2c1cnn2-c1ccc([N+](=O)[O-])cc1[N+](=O)[O-]`, the zone of inhibition at 300 µg/mL in the assay on Pseudomonas aeruginosa [17] turned out to be 13.5 mm; in the assay on Staphylococcus aureus [18], 8.5 mm; in the assay on Bacillus subtilis [19], 9 mm; in assay [20], 9 mm.
Take `O=c1[nH]c(-c2ccccc2)nc2c1cnn2-c1ccc([N+](=O)[O-])cc1[N+](=O)[O-]`: the zone of inhibition at 400 µg/mL in assay [9] amounted to 15 mm; in the assay on Staphylococcus aureus [10], 9 mm; with Bacillus subtilis [11], 10 mm; in the assay with Pseudomonas aeruginosa [12], 9.5 mm.
Take `O=c1[nH]c(-c2cccc(O)c2)nc2c1cnn2-c1ccc([N+](=O)[O-])cc1[N+](=O)[O-]`: the zone of inhibition at 500 µg/mL stood at 12 mm in assay [13], 12 mm with Bacillus subtilis [14], 9.5 mm with Pseudomonas aeruginosa [15] and 16 mm in the assay with Staphylococcus aureus [16].
Take `CN[C@@H]1[C@H](O[C@H]2[C@H](O[C@H]3[C@H](O)[C@@H](O)[C@H](N=C(N)N)[C@@H](O)[C@@H]3N=C(N)N)O[C@@H](C)[C@]2(O)C=O)O[C@@H](CO)[C@H](O)[C@H]1O` [STREPTOMYCIN]: the zone of inhibition at 10 µg/mL in [21] was 17 mm; in the assay with Staphylococcus aureus [22], 15 mm; in the assay on Pseudomonas aeruginosa [23] it was 10 mm; in the assay with Bacillus subtilis [24], 10 mm.
Turning to `O=c1[nH]c(-c2cccc([N+](=O)[O-])c2)nc2c1cnn2-c1ccc([N+](=O)[O-])cc1[N+](=O)[O-]`, the zone of inhibition at 400 µg/mL turned out to be 8 mm in [9], 15 mm in the assay on Staphylococcus aureus [10], 11 mm in the assay on Bacillus subtilis [11] and 9 mm in the assay on Pseudomonas aeruginosa [12].
